According to ChEMBL document CHEMBL1122596, “Synthesis and evaluation of a novel series of N,N-dimethylisotryptamines” (J Med Chem, 1984):
Where “and” joins values, the source holds several entries; their conditions need not be identical. Equal entries are not always repeated.

Experiments:
[1] = target: 5-hydroxytryptamine receptor 2B (Rattus norvegicus, UniProt P30994); assay: Displacement of [3H]5-HT binding to serotonin receptor of rat fundus membranes; settings: read-out: pA2 (converted)
[2] = target: Serotonin (5-HT) receptor; assay: Evaluated for inhibition of specific [3H]5-HT receptor binding in rat cortex.
Procedure, shortened: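 Rat cortex (dorsal to rhinal sulcus) from male Sprague-Dawley rats (150–200 g), pooled, homogenized in 0.05 M Tris-HCl pH 7.4, washed four times by centrifugation with a 37 °C 10-min incubation between washes. [3H]-5-HT binding done with varying test compound concentrations in 50 mM Tris pH 7.4, 10 μM pargyline, 4 mM CaCl2, 7 min at 37 °C. Filtered on glass fibre. Specific binding taken as the difference with 1 μM metergoline.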

[3] = tested on: Rattus norvegicus; assay: Responses made on the DOM -appropriate lever as a percent of total responses; data was collected during the 2.5 min extinction session at 12 mg/kg dose; type: functional
Procedure, shortened: (§1)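 Male Sprague-Dawley rats trained to tell racemic DOM (1.0 mg/kg) from saline in a two-lever operant task (VI-15s schedule). Drug was given 15 min before a 2.5-min nonreinforced extinction session. The read-out was DOM-appropriate lever responses as % of total responses, with about 5 rats per dose. ED50 was taken from dose-response data by Finney's method.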

[4] = tested on: Rattus norvegicus; assay: Responses made on the DOM -appropriate lever as a percent of total responses; data was collected during the 2.5 min extinction session at 7 mg/kg dose; type: functional; procedure, shortened: as §1
[5] = species: Rattus norvegicus; assay: Mean responses per minute during the extinction session.; type: functional
Procedure, shortened: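 Male Sprague-Dawley rats trained in a two-lever operant task to discriminate racemic DOM (1.0 mg/kg) from saline, given 15 min before a VI-15s reinforcement schedule. Test compound given by injection before a 2.5-min nonreinforced extinction session. Read-outs are DOM-lever responses as percent of total responses, and responses per minute. Values are means ±SEM over the animals responding; no responding was recorded as disruption.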

Chain of 5-hydroxytryptamine receptor 2B (P30994 whole entry): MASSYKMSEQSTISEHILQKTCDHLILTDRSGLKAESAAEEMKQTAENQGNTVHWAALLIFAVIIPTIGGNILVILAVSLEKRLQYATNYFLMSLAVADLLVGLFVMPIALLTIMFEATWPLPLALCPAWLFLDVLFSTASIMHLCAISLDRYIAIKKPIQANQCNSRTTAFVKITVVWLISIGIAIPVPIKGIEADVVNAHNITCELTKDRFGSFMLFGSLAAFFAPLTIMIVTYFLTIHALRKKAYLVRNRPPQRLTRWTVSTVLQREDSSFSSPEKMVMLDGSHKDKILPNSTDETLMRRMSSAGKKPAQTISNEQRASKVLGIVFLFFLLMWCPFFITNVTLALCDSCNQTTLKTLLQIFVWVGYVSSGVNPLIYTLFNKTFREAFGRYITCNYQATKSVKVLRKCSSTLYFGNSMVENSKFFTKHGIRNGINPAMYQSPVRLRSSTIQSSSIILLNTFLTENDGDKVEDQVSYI

## NCCC1CNc2ccccc21 (centres undefined)
[1]
  Kb: 2090 nM

## COc1cccc2[nH]cc(CCN)c12
[2]
  IC50: 220 nM

## COc1ccc2c(CCN)c[nH]c2c1
[2]
  IC50: 630 nM

## CCN(CCN(C)C)c1ccccc1
[1]
  Kb: 537 nM

## CN(C)CCn1cnc2ccccc21
[1]
  Kb: 138 nM
[3]
  DOM: 0%
[4]
  DOM: 0%
[5]
  Response rate: 12.6 and 15.2

## CN(C)CCN1CCc2ccccc21
[1]
  Kb: 269 nM
